Reference: PMC8521277 (The EMBO Journal, 2021)

Assays:
[1] = target: GRASP domain of GRASP55 (recombinant protein used for ITC); experiment: ITC
HeLa cells [2] = experiment: Localization of SL biosynthetic enzymes after Brefeldin A, immunofluorescence; assay type: cell-based, human; details: BFA 5 μg/ml, 30 min; SMS1 also in punctate structures
HeLa cells [3] = experiment: [3H]-sphingosine pulse-chase assay after expression of GCS constructs; assay type: cell-based, human; details: 8 h chase, two independent experiments; for increase in GSL production: transfected construct 16 h
Outline: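 HeLa cells were transfected with GCS constructs for 16 h, with non-transfected cells run alongside. Cells were pulse-labelled for 2 h with [3H]-sphingosine (final 0.1 μCi/ml) in serum-free DMEM with 1% fatty-acid-free BSA, then chased 8 h in complete medium with or without BFA (5 μg/ml). Lipids were extracted and resolved by HPTLC (chloroform/methanol/water 65:25:4). Total GSL radioactivity is given as fold change versus control, mean ± SD of two experiments, with Student's t-test.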

GRASP55‐GFP = experiment: Co-immunoprecipitation of HA-tagged enzymes with GRASP55-GFP in HeLa cells; assay type: binding, human; details: anti-GFP IP, anti-HA blot
Outline: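 HeLa cells were co-transfected with HA-tagged GCS, LCS, GM3S or Gb3S plus GRASP55-GFP. Cells were lysed and immunoprecipitated with anti-GFP antibody or control IgG. Interaction was read by Western blotting with anti-HA antibody.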

endogenous GRASP55 = assay type: binding, human; details: HA-tagged enzymes, WI-26 fibroblasts, anti-HA IP

Row | Molecule | co-immunoprecipitation with GRASP55-GFP (in words) (GRASP55‐GFP) | co-immunoprecipitation with endogenous GRASP55 (in words) (endogenous GRASP55) | other results
1 | GCS C-terminal cytosolic tail peptide (biotinylated, WT) | – | – | Kd [1]: 2000 nM
2 | C[C@H]1CCC/C=C/[C@@H]2C[C@H](O)C[C@H]2[C@H](O)/C=C/C(=O)O1 [Brefeldin A, reference compound] | – | – | localization of SL biosynthetic enzymes (in words) (HeLa cells [2]): translocation of the enzymes back into the ER; effect on differences in GSL production between GCS constructs (in words) (HeLa cells [3]; BFA 5 μg/ml): neutralized these differences
3 | GCS: GlcCer synthase, full‐length, expressed in cells (protein, left off: HA (9aa), internal (between the two Gly residues of DPTISWRTGRYRLRCGGTAEEILDV), kept) MALLDLALEGMAVFGFVLFLVLWLMHFMAIIYTRLHLNKKATDKQPYSKLPGVSLLKPLKGVDPNLINNLETFFELDYPKYEVLLCVQDHDDPAIDVCKKLLGKYPNVDARLFIGGKKVGINPKINNLMPGYEVAKYDLIWICDSGIRVIPDTLTDMVNQMTEKVGLVHGLPYVADRQGFAATLEQVYFGTSHPRYYISANVTGFKCVTGMSCLMRKDVLDQAGGLIAFAQYIAEDYFMAKAIADRGWRFAMSTQVAMQNSGSYSISQFQSRMIRWTKLRINMLPATIICEPISECFVASLIIGWAAHHVFRWDIMVFFMCHCLAWFIFDYIQLRGVQGGTLCFSKLDYAVAWFIRESMTIYIFLSALWDPTISWRTGRYRLRCGGTAEEILDV | co‐immunoprecipitated with GRASP55‐GFP | interaction of GCS and LCS with endogenous GRASP55 was also observed | –
4 | GCS‐HAN: GCS with a HA‐tag in the N‐terminal tail (protein, UniProt Q16739 1-394, looked up, HA tag in N-terminal tail) Ceramide glucosyltransferase: MALLDLALEGMAVFGFVLFLVLWLMHFMAIIYTRLHLNKKATDKQPYSKLPGVSLLKPLKGVDPNLINNLETFFELDYPKYEVLLCVQDHDDPAIDVCKKLLGKYPNVDARLFIGGKKVGINPKINNLMPGYEVAKYDLIWICDSGIRVIPDTLTDMVNQMTEKVGLVHGLPYVADRQGFAATLEQVYFGTSHPRYYISANVTGFKCVTGMSCLMRKDVLDQAGGLIAFAQYIAEDYFMAKAIADRGWRFAMSTQVAMQNSGSYSISQFQSRMIRWTKLRINMLPATIICEPISECFVASLIIGWAAHHVFRWDIMVFFMCHCLAWFIFDYIQLRGVQGGTLCFSKLDYAVAWFIRESMTIYIFLSALWDPTISWRTGRYRLRCGGTAEEILDV | – | – | increase in GSL production (HeLa cells [3]): 2.6 fold
5 | GCS‐HAC: GCS with a HA‐tag at the C‐terminus (protein, UniProt Q16739 1-394, looked up, C-terminal HA tag) Ceramide glucosyltransferase: MALLDLALEGMAVFGFVLFLVLWLMHFMAIIYTRLHLNKKATDKQPYSKLPGVSLLKPLKGVDPNLINNLETFFELDYPKYEVLLCVQDHDDPAIDVCKKLLGKYPNVDARLFIGGKKVGINPKINNLMPGYEVAKYDLIWICDSGIRVIPDTLTDMVNQMTEKVGLVHGLPYVADRQGFAATLEQVYFGTSHPRYYISANVTGFKCVTGMSCLMRKDVLDQAGGLIAFAQYIAEDYFMAKAIADRGWRFAMSTQVAMQNSGSYSISQFQSRMIRWTKLRINMLPATIICEPISECFVASLIIGWAAHHVFRWDIMVFFMCHCLAWFIFDYIQLRGVQGGTLCFSKLDYAVAWFIRESMTIYIFLSALWDPTISWRTGRYRLRCGGTAEEILDV | – | – | increase in GSL production (HeLa cells [3]): 2.3 fold
6 | GM3S: GM3 synthase, expressed in cells (protein, left off: HA, end not stated, kept) MRTKAAGCAERRPLQPRTEAAAAPAGRAMPSEYTYVKLRSDCSRPSLQWYTRAQSKMRRPSLLLKDILKCTLLVFGVWILYILKLNYTTEECDMKKMHYVDPDHVKRAQKYAQQVLQKECRPKFAKTSMALLFEHRYSVDLLPFVQKAPKDSEAESKYDPPFGFRKFSSKVQTLLELLPEHDLPEHLKAKTCRRCVVIGSGGILHGLELGHTLNQFDVVIRLNSAPVEGYSEHVGNKTTIRMTYPEGAPLSDLEYYSNDLFVAVLFKSVDFNWLQAMVKKETLPFWVRLFFWKQVAEKIPLQPKHFRILNPVIIKETAFDILQYSEPQSRFWGRDKNVPTIGVIAVVLATHLCDEVSLAGFGYDLNQPRTPLHYFDSQCMAAMNFQTMHNVTTETKFLLKLVKEGVVKDLSGGIDREF | do not interact | – | –
7 | GCS‐Δ3C (protein, left off: HA (9aa), internal (between the two Gly residues of DPTISWRTGRYRLRCGGTAEEI), kept) MALLDLALEGMAVFGFVLFLVLWLMHFMAIIYTRLHLNKKATDKQPYSKLPGVSLLKPLKGVDPNLINNLETFFELDYPKYEVLLCVQDHDDPAIDVCKKLLGKYPNVDARLFIGGKKVGINPKINNLMPGYEVAKYDLIWICDSGIRVIPDTLTDMVNQMTEKVGLVHGLPYVADRQGFAATLEQVYFGTSHPRYYISANVTGFKCVTGMSCLMRKDVLDQAGGLIAFAQYIAEDYFMAKAIADRGWRFAMSTQVAMQNSGSYSISQFQSRMIRWTKLRINMLPATIICEPISECFVASLIIGWAAHHVFRWDIMVFFMCHCLAWFIFDYIQLRGVQGGTLCFSKLDYAVAWFIRESMTIYIFLSALWDPTISWRTGRYRLRCGGTAEEI | – | impaired the interaction | –
8 | LCS: LacCer synthase, expressed in cells (protein, left off: HA, end not stated, kept) MRARRGLLRLPRRSLLAALFFFSLSSSLLYFVYVAPGIVNTYLFMMQAQGILIRDNVRTIGAQVYEQVLRSAYAKRNSSVNDSDYPLDLNHSETFLQTTTFLPEDFTYFANHTCPERLPSMKGPIDINMSEIGMDYIHELFSKDPTIKLGGHWKPSDCMPRWKVAILIPFRNRHEHLPVLFRHLLPMLQRQRLQFAFYVVEQVGTQPFNRAMLFNVGFQEAMKDLDWDCLIFHDVDHIPESDRNYYGCGQMPRHFATKLDKYMYLLPYTEFFGGVSGLTVEQFRKINGFPNAFWGWGGEDDDLWNRVQNAGYSVSRPEGDTGKYKSIPHHHRGEVQFLGRYALLRKSKERQGLDGLNNLNYFANITYDALYKNITVNLTPELAQVNEY | co‐immunoprecipitated with GRASP55‐GFP | interaction of GCS and LCS with endogenous GRASP55 was also observed | –
9 | Gb3S: Gb3 synthase, expressed in cells (protein, left off: HA, end not stated, kept) MSKPPDLLLRLLRGAPRQRVCTLFIIGFKFTFFVSIMIYWHVVGEPKEKGQLYNLPAEIPCPTLTPPTPPSHGPTPGNIFFLETSDRTNPNFLFMCSVESAARTHPESHVLVLMKGLPGGNASLPRHLGISLLSCFPNVQMLPLDLRELFRDTPLADWYAAVQGRWEPYLLPVLSDASRIALMWKFGGIYLDTDFIVLKNLRNLTNVLGTQSRYVLNGAFLAFERRHEFMALCMRDFVDHYNGWIWGHQGPQLLTRVFKKWCSIRSLAESRACRGVTTLPPEAFYPIPWQDWKKYFEDINPEELPRLLSATYAVHVWNKKSQGTRFEATSRALLAQLHARYCPTTHEAMKMYL | do not interact | – | –
